Cav32 inh – human Cav3.2 channel inhibition, primary screen. O95180. Cav3.2-expressing cells, Fluo-4 calcium fluorescence FDSS; active compounds read low. B-score at 10 µM. 100,000 tested, 4% active. AID 449739;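 active means single-dose well whose peak fluorescence ratio is a statistical outlier from its plate by either plate-standardised score or position-corrected B-score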
PostGolgi ctrl – growth of the yeast control strain, post-Golgi counter-screen; efflux-deficient yeast background strain, growth absorbance A615, 16 h; inhibition, % at 10 µM; 98,000 tested, 5% active; AID 738
Ecoli WT expand – E. coli BW25113 growth inhibition, expanded screen; OD600 absorbance; growth inhibition, % at 100 µM; 98,000 tested, 0.15% active; AID 710;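 active means growth inhibition above about 50% at one test dose, limit read from the data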;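 further: growth measured after 20 h incubation at 37 °C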
PostGolgi yeast – growth inhibition of a yeast mutant, post-Golgi transport screen; 98,000 tested, 0.9% active; AID 739; inhibition, % at 10 µM; post-Golgi transport phenotypic cell assay;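 further: yeast cells grown in 1536-well plates; yeast grown about 18 h at 30C before absorbance read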
Ecoli tolC – growth inhibitors of E. coli BW25113 tolC mutant; OD615; growth inhibition, % at 10 µM (by protocol); 65,000 tested, 2.2% active; AID 573;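 active means growth inhibition at or above a cutoff equal to the mean over every tested compound plus 3 SD, cut at about 60% in these data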;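 further: growth measured after 20 h incubation at 37 °C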
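test system = E. coli BW25113 ΔtolC::kan bacteria | medium = LB with kanamycin 50 µg/mL | signal = OD at 615 nm | schedule = 37 °C, 20 h exposure | evaluation = % inhibition of E. coli growth | compound dosing = one dose of 10 µM final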
* = called active by the depositor; . = no result shown. Rows were chosen to be rich in hits. Some 8.4% of all compounds tested hit in one or more screens of this group. Unless noted, no stated cut-off is given here; in the data, active means inhibition above about 30%; inactive means the rest.

SMILES | Cav32 inh | PostGolgi ctrl | Ecoli WT expand | PostGolgi yeast | Ecoli tolC
Nc1nonc1-c1nc2ccccc2n1Cc1ccccc1 | -3.5 | 42* | -1 | -8 | 7
O=C(NCc1cccnc1)c1ccc(CS(=O)(=O)c2ccc(Cl)cc2)o1 | -0.18 | 6 | -3 | -3 | -9
COCCn1c(=NC(=O)CSC(C)=O)sc2cc(OC)ccc21 | -5.9* | 7 | 0 | -1 | 1
CC1Oc2ccccc2N(Cc2ccccc2Cl)C1=O (stereo not drawn) | -2.2 | 21 | -9 | 4 | 61*
Cc1onc(-c2ccccc2)c1C(=O)Nc1sc2c(c1C#N)CCC(C)C2 (stereo not drawn) | -1 | 25 | -11 | -7 | 5
Brc1ccc2c(c1)OCCOCCOc1cc(Br)ccc1OCCOCCOCCO2 | -3.5 | 68* | -15 | 0 | .
O=C1CN(C(=O)c2ccc(Br)o2)C(c2ccccc2)c2cc(Br)ccc2N1 (stereo not drawn) | . | 22 | -7 | -12 | 20
CCOC(=O)c1[nH]c(COC(=O)CCCOc2ccccc2)c(C(=O)OCC)c1C | -1.2 | . | . | . | 13
O=C(N/N=C/c1ccccc1)c1sccc1OCc1ccc(F)cc1 | -0.17 | 68* | 2 | 0 | .
Cc1ccc(C(=O)N/N=C/c2ccc([N+](=O)[O-])s2)cc1 | -0.17 | 7 | 8 | -6 | .
C=CCCCCCCCCC(=O)NN | -0.14 | 2 | 6 | 3 | .
COc1ccc(NC(=O)c2cc3sccc3n2Cc2ccc(F)cc2)cc1OC | -2.7 | 33* | -22 | 2 | .
CCC(CC)c1nnc(NC(=O)c2c(C)nn(Cc3ccccc3Cl)c2C)s1 | -4 | 11 | -13 | -8 | .
CC(C)(C)NC(=O)[C@H]1CC[C@H]2[C@@H]3CC[C@H]4NC(=O)C=C[C@]4(C)[C@H]3CC[C@]12C | 0.13 | . | . | . | .
CCCCNS(=O)(=O)c1ccc(NC(=O)c2c(-c3ccccc3Cl)noc2C)cc1 | -5.7* | 7 | -8 | -5 | .
COc1ccc(OC)c(NC(=O)CC2C(=O)NCCN2C(=O)Nc2cccc(Cl)c2)c1 (stereo not drawn) | -0.018 | -6 | 8 | -2 | .
CCCCCn1c(=NC(=O)c2ccco2)c(C(=O)OCC)cc2c(=O)n3ccccc3nc21 | . | 33* | -5 | -4 | 8
COC(=O)c1sc(NC(=O)c2ccc(Cn3cc(Cl)cn3)o2)c(C#N)c1C | -3.7* | 18 | -4 | 16 | 0
Cn1c(C(=O)NCc2ccc3c(c2)OCO3)cc2sccc21 | -2.3 | 8 | -4 | -14 | 18
CCOC(=O)C1=NN(C(=O)Nc2cccc(C(F)(F)F)c2)C2C(=O)N(c3cccc(C(F)(F)F)c3)C(=O)C12 (stereo not drawn) | -5.7* | 2 | -4 | 1 | .
O=C(CCc1nc(-c2ccccc2)c(-c2ccccc2)o1)OCc1ccc(Cl)cc1 | -4.3* | 0 | -1 | 1 | .
Cc1cccc(N2CCN(CC(=O)Nc3nccs3)CC2)c1C | -6.3* | 1 | 17 | 39* | .
c1ccc2nc3c(nc2c1)CCc1nonc1-3 | 0.12 | 0 | -7 | 1 | -9
C/C(CC(C)(C)C1CCCCC1)=N\NC(N)=S | -4.6* | 100* | -9 | 107* | .
CC(=O)Nc1ccc(S(=O)(=O)N2CCN(c3nc(NC4CCCC4)c4ccccc4n3)CC2)cc1 | 0.066 | 6 | -3 | 18 | 54
SMILES | Cav32 inh | PostGolgi ctrl | Ecoli WT expand | PostGolgi yeast | Ecoli tolC
O=C(NCc1ccccn1)C1CCN(S(=O)(=O)c2ccccc2)CC1 | 0.11 | 13 | -3 | -7 | -3
Clc1ccc(CN(CC2CCCO2)C(c2cccs2)c2nnnn2C2CCCC2)cc1 (stereo not drawn) | -8.1* | 8 | -16 | 0 | .
O=[N+]([O-])c1ccc(Oc2ccc(F)cc2)c2ccncc12 | -1 | 30 | 4 | 16 | .
CCCCN1C(=O)/C(=C/C=C2\N(C)c3ccccc3C2(C)C)SC1=S | -4.7* | 0 | 0 | -9 | .
O=C(Nc1ccc(N2CCOCC2)cc1)c1cccc(S(=O)(=O)N2CCC(Cc3ccccc3)CC2)c1 | -3.7 | 7 | -10 | -20 | .
CC(=O)c1c(O)cc(=O)n(-c2ccccc2)c1-c1ccc(C)cc1 | 1.1 | -5 | 4 | -1 | .
CCOc1ccc(C(=O)C2CCN(CC(=O)Nc3ccccc3N3CCOCC3)CC2)cc1 | -1.3 | 2 | -9 | -11 | 76*
O=C(c1ccc(COc2ccc3c(c2)CCC3)o1)N1CCN(c2ccccc2)CC1 | -3.2 | . | . | . | 67*
Cc1cc(C)n(-c2nc3c(c(=O)n(Cc4ccc(Cl)c(Cl)c4)c(=O)n3C)n2C)n1 | . | . | . | . | 0
O=S1(=O)C=C(Sc2nc3cc(Cl)ccc3o2)c2ccccc21 | 1 | 39* | -1 | 14 | 6
Fc1ccccc1-c1nc(NCCCN2CCOCC2)c2ccccc2n1 | . | . | . | . | 5
COc1ccc(CNS(=O)(=O)c2ccc(C3CNC(=O)C3)cc2)cc1 (stereo not drawn) | 0.44 | 26 | -5 | -2 | 2
CC1(C)C(=O)OC(c2cc(Br)ccc2O)C(C)(C)C1=O (stereo not drawn) | . | . | . | . | 63*
CCCn1cnc2c1c(=O)n(CCCCC(C)=O)c(=O)n2C | -0.019 | . | . | . | .
COc1ccc(C(=O)OCCN2CCOCC2)cc1 | -0.49 | . | . | . | .
CCSC1=C(C#N)C(c2ccccc2Cl)CC(=O)N1 (stereo not drawn) | 0.94 | 15 | 4 | -2 | 2
Cc1ccc(Cn2c(Cc3ccccc3)nc3ccccc32)cc1 | -5* | 32* | 5 | 2 | .
CCOC(=O)c1ccc(N=c2sc(C(=O)OC)cc(=O)n2C2CC2)cc1 | . | 33* | 4 | 5 | -9
CC(C)(NC(=O)N1CCCC1)c1cccc(C(C)(C)NC(=O)N2CCCC2)c1 | -0.28 | 4 | 2 | -2 | -14
O=C(Nc1ccn(Cc2ccc(Cl)cc2)n1)c1ccc2c(c1)OCO2 | -2.3 | 9 | 7 | 0 | 63*
COc1cccc(C2NC(CC(C)C)(C(=O)O)C3C(=O)N(Cc4ccccc4)C(=O)C23)c1O (stereo not drawn) | -0.015 | 1 | 1 | -19 | -26
Cc1cc(NC(=O)CSCCO)no1 | -0.71 | 22 | 3 | 9 | .
CCOC(=O)c1sc(NC(=O)Cn2nnc3sc4c(c3c2=O)CCCC4)nc1C | -4.6* | 27 | -13 | -3 | .
CCCOc1ccc(/C(O)=C2/C(=O)C(=O)N(CCCN3CCOCC3)C2c2ccncc2)cc1 (stereo not drawn) | . | . | . | . | 4
FC(F)(F)c1cccc(NC(=S)Nc2ccc(Cl)cc2Cl)c1 | -0.13 | 53* | 15 | 38* | .
SMILES | Cav32 inh | PostGolgi ctrl | Ecoli WT expand | PostGolgi yeast | Ecoli tolC
CCOC(=O)c1ccccc1NS(=O)(=O)c1ccccc1 | -0.16 | 37* | 5 | -3 | 33
COc1cc(-c2nnc3sc(-c4ccncc4)nn23)cc(OC)c1OC | . | . | . | . | 2
CC(C)(C)OC(=O)NCCCC1=CC2=CC(=O)C(C)(O)C(=O)C2=CO1 (stereo not drawn) | 0.2 | . | . | . | .
COc1ccccc1N1CCN(C(=O)COc2ccc(C)cc2Br)CC1 | -3.4 | 35* | -9 | -1 | 70*
CCN(CC)S(=O)(=O)c1ccc2oc(C(=O)NCC3COc4ccccc4O3)c(C)c2c1 (stereo not drawn) | . | 35* | 0 | -10 | 38
CCOC(=O)c1c(N)sc(C(O)(C(F)(F)F)C(F)(F)F)c1-c1ccc(OC)cc1OC | -4.9* | 21 | 6 | 3 | 48
COc1ccc(OC)c(C(=O)CSc2nnc(-c3cccnc3)n2C)c1 | 0.0017 | 10 | 6 | 17 | -13
